Reference: ChEMBL document CHEMBL1143246, “Design and synthesis of bicyclic pyrimidinones as potent and orally bioavailable HIV-1 integrase inhibitors” (J Med Chem, 2008)

Assays:
[1] = system: Human immunodeficiency virus 1; experiment: Antiviral activity against HIV1 in human MT4 cell assessed as inhibition of virus spread in presence of 50% normal human serum; format: functional; conditions: Human immunodeficiency virus 1, MT4; read-out: CIC95
In short: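 Spread of HIV-1 infection in MT-4 human T-lymphoid cell culture with 50% normal human serum; CIC95 is the concentration inhibiting spread by ≥95%; mean of at least three independent experiments.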

[2] = system: Human immunodeficiency virus 1; experiment: Antiviral activity against HIV1 in human MT4 cell assessed as inhibition of virus spread in presence of 10% fetal bovine serum; format: functional; conditions: Human immunodeficiency virus 1, MT4; read-out: CIC95
In short: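 Spread of HIV-1 infection in MT-4 human T-lymphoid cell culture with 10% fetal bovine serum; CIC95 is the concentration inhibiting spread by ≥95%; mean of at least three independent experiments.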

[3] = Inhibition of recombinant HIV1 integrase strand transfer activity

Row | SMILES | IC50 [3] [nM] | IC95 [1] [nM] | IC95 [2] [nM]
1 | O=C(NCc1ccc(F)cc1)c1ncnc(O)c1O | 60 | > 10000 | > 10000
2 | CN(C)C(=O)C(=O)N(C)[C@@H]1CCCCn2c1nc(C(=O)NCc1ccc(F)cc1)c(O)c2=O | 35 | 42 | 21
3 | CN(C)C(=O)C(=O)N(C)[C@@H]1CCCn2c1nc(C(=O)NCc1ccc(F)cc1)c(O)c2=O | 19 | 98 | 67
4 | CN(C(=O)CS(=O)(=O)N(C)C)[C@@H]1CCCn2c1nc(C(=O)NCc1ccc(F)cc1)c(O)c2=O | 7 | 62 | 31
5 | O=C(NCc1ccc(F)cc1)c1nc2n(c(=O)c1O)CCCC2 | 5 | – | –
6 | CN1CCOCC1c1nc(C(=O)NCc2ccc(F)cc2)c(O)c(=O)n1C (configuration not stated) | – | 100 | 60
7 | O=C(NCc1ccc(F)cc1)c1nc2n(c(=O)c1O)CCC2 | 8 | – | –
8 | CN(Cc1ccccc1)C1CCCCn2c1nc(C(=O)NCc1ccc(F)cc1)c(O)c2=O (racemic) | 62 | – | –
9 | CN(Cc1ccccc1)C1CCCn2c1nc(C(=O)NCc1ccc(F)cc1)c(O)c2=O (racemic) | 4 | – | –
10 | CN(C)C(=O)C(=O)N(C)C1CCn2c1nc(C(=O)NCc1ccc(F)cc1)c(O)c2=O (racemic) | 20 | > 1000 | > 1000
11 | CN(C)C(=O)C(=O)N(C)C1CCCCn2c1nc(C(=O)NCc1ccc(F)cc1)c(O)c2=O (racemic) | 13 | 63 | 94
12 | CN1CCCN(C2CCCn3c2nc(C(=O)NCc2ccc(F)cc2)c(O)c3=O)S1(=O)=O (racemic) | 14 | 47 | 16
13 | CN(C1CCCn2c1nc(C(=O)NCc1ccc(F)cc1)c(O)c2=O)S(=O)(=O)N1CCCCC1 (racemic) | 9 | 125 | 63
14 | O=C(NCc1ccc(F)cc1)c1nc2n(c(=O)c1O)CCCC2N1CCCCC1 (racemic) | 4 | – | –
15 | CN1CCN(S(=O)(=O)N(C)C2CCCn3c2nc(C(=O)NCc2ccc(F)cc2)c(O)c3=O)CC1 (racemic) | 7 | 20 | 6
16 | O=C(NCc1ccc(F)cc1)c1nc2n(c(=O)c1O)CCCC2N1CCCC1 (racemic) | 63 | – | –
17 | CN(C)C1CCCCn2c1nc(C(=O)NCc1ccc(F)cc1)c(O)c2=O (racemic) | 550 | – | –
18 | CN(C1CCCn2c1nc(C(=O)NCc1ccc(F)cc1)c(O)c2=O)S(=O)(=O)N1CCCC1 (racemic) | 7 | 47 | 16
19 | CN1CCCN(C2CCCCn3c2nc(C(=O)NCc2ccc(F)cc2)c(O)c3=O)S1(=O)=O (racemic) | 6 | 156 | 78
20 | O=C(NCc1ccc(F)cc1)c1nc2n(c(=O)c1O)CCCCC2N1CCOCC1 (racemic) | 62 | – | –

The next lines start with results.

Row | IC50 [3] [nM] | SMILES | IC95 [1] [nM] | IC95 [2] [nM]
21 | 100 | CC(c1nc(O)c(O)c(C(=O)NCc2ccc(F)cc2)n1)N(C)C (configuration not stated) | 500 | 130
22 | 10 | CN1CCOCC1c1nc(O)c(O)c(C(=O)NCc2ccc(F)cc2)n1 (configuration not stated) | 230 | 30
23 | 10 | CN1CCN(S(=O)(=O)N(C)[C@@H]2CCCn3c2nc(C(=O)NCc2ccc(F)cc2)c(O)c3=O)CC1 | 20 | 13
24 | 19 | O=C(NCc1ccc(F)cc1)c1nc2n(c(=O)c1O)CCCCC2 | – | –
25 | 5 | O=C(NCc1ccc(F)cc1)c1nc2n(c(=O)c1O)CCCC2N1CCOCC1 (racemic) | – | –
26 | 11 | CN(C1CCCn2c1nc(C(=O)NCc1ccc(F)cc1)c(O)c2=O)S(=O)(=O)N1CCOCC1 (racemic) | 31 | 15
27 | 7 | CN(C)C1CCn2c1nc(C(=O)NCc1ccc(F)cc1)c(O)c2=O (racemic) | – | –
28 | 7 | CN(C)C(=O)C(=O)N(C)C1CCCn2c1nc(C(=O)NCc1ccc(F)cc1)c(O)c2=O (racemic) | 40 | 38
29 | 69 | CN(C)C1CCCn2c1nc(C(=O)NCc1ccc(F)cc1)c(O)c2=O (racemic) | – | –
